Assay results: ChEMBL document CHEMBL4312005, “Optimization of pyrrolizine-based Schiff bases with 4-thiazolidinone motif: Design, synthesis and investigation of cytotoxicity and anti-inflammatory potency” (Eur J Med Chem, 2020)

Key:
[1] = test system: Rattus norvegicus; assay: Antiinflammatory activity against albino rats assessed as inhibition of carrageenan-induced paw edema at 15 mg/kg, po measured after 4 hrs relative to control; format: functional
Summary of the method: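 Carrageenan rat paw edema (Winter method) in male and female adult albino rats (100-140 g). […] Swelling inhibition expressed as % of control at 2-4 h after carrageenan injection.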

[2] = test system: Rattus norvegicus; assay: Antiinflammatory activity against albino rats assessed as inhibition of carrageenan-induced paw edema at 15 mg/kg, po measured after 2 hrs relative to control; format: functional
Summary of the method: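 Winter carrageenan rat paw oedema model in adult albino rats of both sexes (100-140 g). Compounds given orally before carrageenan injection into the paw. Oedema inhibition % versus untreated control read at 2-4 h post-carrageenan. Significance versus control was tested at P < 0.05, 0.01 and 0.001. Animal work approved by the Umm Al-Qura University pharmacy ethics committee.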

COc1ccc2c(c1)c(CC(=O)O)c(C)n2C(=O)c1ccc(Cl)cc1 [INDOMETHACIN]
inhibition in vivo at 15 mg/kg [1]: 56.4%
inhibition in vivo at 15 mg/kg [2]: 32.3%
